Data from ChEMBL document CHEMBL4118106 (J Med Chem, 2018).
Where a SMILES comes first, the peptide text is derived from it. Bridges are numbered along the chain shown (N, C = ends). [ ]: non-standard residue; d: D form. R5 = C=CCCC[C@@](C)(N)C(=O)O; S5 = C=CCCC[C@](C)(N)C(=O)O; Nle = CCCC[C@H](N)C(=O)O

Assay: Inhibition of EGFP-fused MERS-CoV spike protein mediated cell-cell fusion between viral protein expressing human 293T cells and human HuH7 target cells after 4 hrs by inverted fluorescence microscopic analysis
Design: species or system Middle East respiratory syndrome-related coronavirus
In short: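 Huh-7 target cells expressing DPP4 were seeded at 5 × 10^4/well and kept at 37 °C for 5 h. Inhibitors were added, then 293T effector cells co-expressing S protein and EGFP (1 × 10^4/well); 293T/EGFP-only cells served as negative control. After 4 h coculture at 37 °C, fused and unfused cells were counted by fluorescence microscopy.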

Row | Structure (SMILES) | EC50
1 | CCCC[C@H](NC(=O)[C@H](CCC(=O)O)NC(=O)[C@H](Cc1ccc(O)cc1)NC(=O)[C@@H](NC(=O)[C@H](CC(C)C)NC(=O)[C@H](CC(=O)O)NC(=O)[C@H](CC(C)C)NC(C)=O)[C@@H](C)O)C(=O)N[C@@H](CC(C)C)C(=O)N[C@@H](CO)C(=O)N[C@@H](CC(C)C)C(=O)N[C@@H](CCC(N)=O)C(=O)N[C@@]1(C)CCC/C=C\CCC[C@@](C)(C(=O)N[C@@H](CC(C)C)C(=O)N[C@@H](CC(N)=O)C(=O)N[C@@H](CCC(=O)O)C(=O)N[C@@H](CO)C(=O)N[C@@H](Cc2ccccc2)C(N)=O)NC(=O)[C@H](CCCCN)NC(=O)[C@H](C(C)C)NC(=O)[C@H](C(C)C)NC1=O (Ac-LDLTYE[Nle]LSLQ[S5]VVK[S5]LNESF-NH2; staple (Z) 12-16) | 3.89 µM
2 | CSCC[C@H](NC(=O)[C@H](CCC(=O)O)NC(=O)[C@H](Cc1ccc(O)cc1)NC(=O)[C@@H](NC(=O)[C@H](CC(C)C)NC(=O)[C@H](CC(=O)O)NC(=O)[C@H](CC(C)C)NC(C)=O)[C@@H](C)O)C(=O)N[C@@H](CC(C)C)C(=O)N[C@@H](CO)C(=O)N[C@@H](CC(C)C)C(=O)N[C@@H](CCC(N)=O)C(=O)N[C@@]1(C)CCC/C=C\CCC[C@@](C)(C(=O)N[C@@H](CC(C)C)C(=O)N[C@@H](CC(N)=O)C(=O)N[C@@H](CCC(=O)O)C(=O)N[C@@H](CO)C(=O)N[C@@H](Cc2ccccc2)C(N)=O)NC(=O)[C@H](CCCCN)NC(=O)[C@H](C(C)C)NC(=O)[C@H](C(C)C)NC1=O (Ac-LDLTYEMLSLQ[S5]VVK[S5]LNESF-NH2; staple (Z) 12-16) | 2.16 µM
3 | CSCC[C@H](NC(=O)[C@]1(C)CCC/C=C\CCC[C@](C)(NC(=O)[C@H](CC(C)C)NC(C)=O)C(=O)N[C@@H](CC(C)C)C(=O)N[C@@H]([C@@H](C)O)C(=O)N[C@@H](Cc2ccc(O)cc2)C(=O)N1)C(=O)N[C@@H](CC(C)C)C(=O)N[C@@H](CO)C(=O)N[C@@H](CC(C)C)C(=O)N[C@@H](CCC(N)=O)C(=O)N[C@@H](CCC(N)=O)C(=O)N[C@H](C(=O)N[C@H](C(=O)N[C@@H](CCCCN)C(=O)N[C@@H](C)C(=O)N[C@@H](CC(C)C)C(=O)N[C@@H](CC(N)=O)C(=O)N[C@@H](CCC(=O)O)C(=O)N[C@@H](CO)C(=O)N[C@@H](Cc1ccc(O)cc1)C(N)=O)C(C)C)C(C)C | 3.9 µM
4 | C=CCCC[C@](C)(NC(=O)[C@H](Cc1ccc(O)cc1)NC(=O)[C@@H](NC(=O)[C@H](CC(C)C)NC(=O)[C@](C)(CCCC=C)NC(=O)[C@H](CC(C)C)NC(C)=O)[C@@H](C)O)C(=O)N[C@@H](CCSC)C(=O)N[C@@H](CC(C)C)C(=O)N[C@@H](CO)C(=O)N[C@@H](CC(C)C)C(=O)N[C@@H](CCC(N)=O)C(=O)N[C@@H](CCC(N)=O)C(=O)N[C@H](C(=O)N[C@H](C(=O)N[C@@H](CCCCN)C(=O)N[C@@H](C)C(=O)N[C@@H](CC(C)C)C(=O)N[C@@H](CC(N)=O)C(=O)N[C@@H](CCC(=O)O)C(=O)N[C@@H](CO)C(=O)N[C@@H](Cc1ccc(O)cc1)C(N)=O)C(C)C)C(C)C | 10.9 µM
5 | C=CCCC[C@](C)(NC(=O)[C@H](CCC(=O)O)NC(=O)[C@H](CC(N)=O)NC(=O)[C@H](CC(C)C)NC(=O)[C@](C)(CCCC=C)NC(=O)[C@H](CCCCN)NC(=O)[C@@H](NC(=O)[C@@H](NC(=O)[C@H](CCC(N)=O)NC(=O)[C@H](CCC(N)=O)NC(=O)[C@H](CC(C)C)NC(=O)[C@H](CO)NC(=O)[C@H](CC(C)C)NC(=O)[C@H](CCSC)NC(=O)[C@H](CCC(=O)O)NC(=O)[C@H](Cc1ccc(O)cc1)NC(=O)[C@@H](NC(=O)[C@H](CC(C)C)NC(=O)[C@H](CC(=O)O)NC(=O)[C@H](CC(C)C)NC(C)=O)[C@@H](C)O)C(C)C)C(C)C)C(=O)N[C@@H](Cc1ccc(O)cc1)C(N)=O | 3.55 µM
6 | CSCC[C@H](NC(=O)[C@H](CCC(=O)O)NC(=O)[C@H](Cc1ccc(O)cc1)NC(=O)[C@@H](NC(=O)[C@H](CC(C)C)NC(=O)[C@H](CC(=O)O)NC(=O)[C@H](CC(C)C)NC(C)=O)[C@@H](C)O)C(=O)N[C@@H](CC(C)C)C(=O)N[C@@H](CO)C(=O)N[C@@H](CC(C)C)C(=O)N[C@@H](CCC(N)=O)C(=O)N[C@@H](CCC(N)=O)C(=O)N[C@H](C(=O)N[C@H](C(=O)N[C@@]1(C)CCC/C=C/CCC[C@@](C)(C(=O)N[C@@H](CO)C(=O)N[C@@H](Cc2ccc(O)cc2)C(N)=O)NC(=O)[C@H](CC(N)=O)NC(=O)[C@H](CC(C)C)NC(=O)[C@H](C)NC1=O)C(C)C)C(C)C | 14.1 µM
7 | CSCC[C@H](NC(=O)[C@H](CCC(=O)O)NC(=O)[C@H](Cc1ccc(O)cc1)NC(=O)[C@@H](NC(=O)[C@H](CC(C)C)NC(=O)[C@H](CC(=O)O)NC(=O)[C@H](CC(C)C)NC(C)=O)[C@@H](C)O)C(=O)N[C@@H](CC(C)C)C(=O)N[C@@H](CO)C(=O)N[C@@H](CC(C)C)C(=O)N[C@@H](CCC(N)=O)C(=O)N[C@]1(C)CCC/C=C\CCC[C@](C)(C(=O)N[C@@H](CC(C)C)C(=O)N[C@@H](CC(N)=O)C(=O)N[C@@H](CCC(=O)O)C(=O)N[C@@H](CO)C(=O)N[C@@H](Cc2ccc(O)cc2)C(N)=O)NC(=O)[C@H](CCCCN)NC(=O)[C@H](C(C)C)NC(=O)[C@H](C(C)C)NC1=O (Ac-LDLTYEMLSLQ[R5]VVK[R5]LNESY-NH2; staple (Z) 12-16) | 16.3 µM
8 | C=CCCC[C@](C)(NC(=O)[C@H](CCCCN)NC(=O)[C@@H](NC(=O)[C@@H](NC(=O)[C@](C)(CCCC=C)NC(=O)[C@H](CCC(N)=O)NC(=O)[C@H](CC(C)C)NC(=O)[C@H](CO)NC(=O)[C@H](CC(C)C)NC(=O)[C@H](CCSC)NC(=O)[C@H](CCC(=O)O)NC(=O)[C@H](Cc1ccc(O)cc1)NC(=O)[C@@H](NC(=O)[C@H](CC(C)C)NC(=O)[C@H](CC(=O)O)NC(=O)[C@H](CC(C)C)NC(C)=O)[C@@H](C)O)C(C)C)C(C)C)C(=O)N[C@@H](CC(C)C)C(=O)N[C@@H](CC(N)=O)C(=O)N[C@@H](CCC(=O)O)C(=O)N[C@@H](CO)C(=O)N[C@@H](Cc1ccc(O)cc1)C(N)=O (Ac-LDLTYEMLSLQ[S5]VVK[S5]LNESY-NH2) | 20.6 µM
9 | CSCC[C@H](NC(=O)[C@H](CCC(=O)O)NC(=O)[C@H](Cc1ccc(O)cc1)NC(=O)[C@@H](NC(=O)[C@H](CC(C)C)NC(=O)[C@H](CC(=O)O)NC(=O)[C@H](CC(C)C)NC(C)=O)[C@@H](C)O)C(=O)N[C@@H](CC(C)C)C(=O)N[C@@H](CO)C(=O)N[C@@H](CC(C)C)C(=O)N[C@@H](CCC(N)=O)C(=O)N[C@@H](CCC(N)=O)C(=O)N[C@H](C(=O)N[C@H](C(=O)N[C@@H](CCCCN)C(=O)N[C@@H](C)C(=O)N[C@@H](CC(C)C)C(=O)N[C@@H](CC(N)=O)C(=O)N[C@@H](CCC(=O)O)C(=O)N[C@@H](CO)C(=O)N[C@@H](Cc1ccc(O)cc1)C(N)=O)C(C)C)C(C)C | > 50 µM
10 | C=CCCC[C@](C)(NC(=O)[C@H](CC(N)=O)NC(=O)[C@H](CC(C)C)NC(=O)[C@H](C)NC(=O)[C@](C)(CCCC=C)NC(=O)[C@@H](NC(=O)[C@@H](NC(=O)[C@H](CCC(N)=O)NC(=O)[C@H](CCC(N)=O)NC(=O)[C@H](CC(C)C)NC(=O)[C@H](CO)NC(=O)[C@H](CC(C)C)NC(=O)[C@H](CCSC)NC(=O)[C@H](CCC(=O)O)NC(=O)[C@H](Cc1ccc(O)cc1)NC(=O)[C@@H](NC(=O)[C@H](CC(C)C)NC(=O)[C@H](CC(=O)O)NC(=O)[C@H](CC(C)C)NC(C)=O)[C@@H](C)O)C(C)C)C(C)C)C(=O)N[C@@H](CO)C(=O)N[C@@H](Cc1ccc(O)cc1)C(N)=O | 10.9 µM
11 | C=CCCC[C@](C)(NC(=O)[C@H](CCSC)NC(=O)[C@H](CCC(=O)O)NC(=O)[C@H](Cc1ccc(O)cc1)NC(=O)[C@@H](NC(=O)[C@H](CC(C)C)NC(=O)[C@H](CC(=O)O)NC(=O)[C@H](CC(C)C)NC(C)=O)[C@@H](C)O)C(=O)N[C@@H](CO)C(=O)N[C@@H](CC(C)C)C(=O)N[C@@H](CCC(N)=O)C(=O)N[C@@](C)(CCCC=C)C(=O)N[C@H](C(=O)N[C@H](C(=O)N[C@@H](CCCCN)C(=O)N[C@@H](C)C(=O)N[C@@H](CC(C)C)C(=O)N[C@@H](CC(N)=O)C(=O)N[C@@H](CCC(=O)O)C(=O)N[C@@H](CO)C(=O)N[C@@H](Cc1ccc(O)cc1)C(N)=O)C(C)C)C(C)C (Ac-LDLTYEM[S5]SLQ[S5]VVKALNESY-NH2) | 4.49 µM
12 | CSCC[C@@H]1NC(=O)[C@H](CCC(=O)O)NC(=O)[C@@](C)(NC(=O)[C@@H](NC(=O)[C@H](CC(C)C)NC(=O)[C@H](CC(=O)O)NC(=O)[C@H](CC(C)C)NC(C)=O)[C@@H](C)O)CCC/C=C\CCC[C@@](C)(C(=O)N[C@@H](CC(C)C)C(=O)N[C@@H](CCC(N)=O)C(=O)N[C@@H](CCC(N)=O)C(=O)N[C@H](C(=O)N[C@H](C(=O)N[C@@H](CCCCN)C(=O)N[C@@H](C)C(=O)N[C@@H](CC(C)C)C(=O)N[C@@H](CC(N)=O)C(=O)N[C@@H](CCC(=O)O)C(=O)N[C@@H](CO)C(=O)N[C@@H](Cc2ccc(O)cc2)C(N)=O)C(C)C)C(C)C)NC(=O)[C@H](CC(C)C)NC1=O | 7.14 µM
13 | C=CCCC[C@](C)(NC(=O)[C@H](CC(C)C)NC(=O)[C@H](CCSC)NC(=O)[C@H](CCC(=O)O)NC(=O)[C@](C)(CCCC=C)NC(=O)[C@@H](NC(=O)[C@H](CC(C)C)NC(=O)[C@H](CC(=O)O)NC(=O)[C@H](CC(C)C)NC(C)=O)[C@@H](C)O)C(=O)N[C@@H](CC(C)C)C(=O)N[C@@H](CCC(N)=O)C(=O)N[C@@H](CCC(N)=O)C(=O)N[C@H](C(=O)N[C@H](C(=O)N[C@@H](CCCCN)C(=O)N[C@@H](C)C(=O)N[C@@H](CC(C)C)C(=O)N[C@@H](CC(N)=O)C(=O)N[C@@H](CCC(=O)O)C(=O)N[C@@H](CO)C(=O)N[C@@H](Cc1ccc(O)cc1)C(N)=O)C(C)C)C(C)C | 8.21 µM

Assay: Binding affinity to NHR peptide HR1P in pH 7.2 phosphate buffer assessed as thermal unfolding transition at 50 uM after 30 mins by CD spectroscopic method
In short: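 Equimolar HR1P/peptide mixtures, 50 µM final in 50 mM PBS pH 7.2, were preincubated at 25 °C for 30 min. Thermal denaturation was followed by CD at 222 nm over a 10–90 °C gradient at 2 °C/min.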

Row | Structure (SMILES) | Tm
14 | CSCC[C@H](NC(=O)[C@H](CCC(=O)O)NC(=O)[C@H](Cc1ccc(O)cc1)NC(=O)[C@@H](NC(=O)[C@H](CC(C)C)NC(=O)[C@H](CC(=O)O)NC(=O)[C@H](CC(C)C)NC(C)=O)[C@@H](C)O)C(=O)N[C@@H](CC(C)C)C(=O)N[C@@H](CO)C(=O)N[C@@H](CC(C)C)C(=O)N[C@@H](CCC(N)=O)C(=O)N[C@@H](CCC(N)=O)C(=O)N[C@H](C(=O)N[C@H](C(=O)N[C@@]1(C)CCC/C=C/CCC[C@@](C)(C(=O)N[C@@H](CO)C(=O)N[C@@H](Cc2ccc(O)cc2)C(N)=O)NC(=O)[C@H](CC(N)=O)NC(=O)[C@H](CC(C)C)NC(=O)[C@H](C)NC1=O)C(C)C)C(C)C | 56.6 to 66.6 °C
15 | CSCC[C@@H]1NC(=O)[C@H](CCC(=O)O)NC(=O)[C@@](C)(NC(=O)[C@@H](NC(=O)[C@H](CC(C)C)NC(=O)[C@H](CC(=O)O)NC(=O)[C@H](CC(C)C)NC(C)=O)[C@@H](C)O)CCC/C=C\CCC[C@@](C)(C(=O)N[C@@H](CC(C)C)C(=O)N[C@@H](CCC(N)=O)C(=O)N[C@@H](CCC(N)=O)C(=O)N[C@H](C(=O)N[C@H](C(=O)N[C@@H](CCCCN)C(=O)N[C@@H](C)C(=O)N[C@@H](CC(C)C)C(=O)N[C@@H](CC(N)=O)C(=O)N[C@@H](CCC(=O)O)C(=O)N[C@@H](CO)C(=O)N[C@@H](Cc2ccc(O)cc2)C(N)=O)C(C)C)C(C)C)NC(=O)[C@H](CC(C)C)NC1=O | 56.6 to 66.6 °C
